The list is not random: actives were taken first. Their share in the collection is about 2.2%.
BaF3 parental: reduces parental Ba/F3 cell viability, JAK2V617F counter-screen | CellTiter-Glo ATP luminescence | inhibition, % at 5.6 µM | 220,000 compounds, 1.1% hits;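 active = inhibition above a per-campaign cutoff, the mean inhibition of all tested compounds plus 3 SD, cut at about 27% in these data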;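 note: 0% = DMSO wells and 100% = JAK Inhibitor I control wells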
MT stabilize HCS: microtubule stabilizers in HeLa cells; HeLa tubulin immunostaining HCS, 24 h; share of cells brighter than vehicle mean+2SD; % tubulin-high responders, % at 10 µM; 200,000 compounds, 0.83% hits;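 active = plate Z-score above 3 for both tubulin-high and condensed-nucleus cell shares, with cell loss under 80%, at 10 µM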;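 note: anti alpha tubulin signal scored within the nucleus-defined area of each cell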
IEC-6 cytotox: counter-screen for KLF5 inhibitors: cytotoxicity in IEC-6 cells | IEC-6 cytotoxicity, luminescence viability | inhibition, % at 5 µM | 290,000 compounds, 0.78% hits;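 note: 0% = plate median of test compound wells and 100% = cytotoxic reference compound wells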
Ba/F3 V617F tox: lowers viability of Ba/F3 cells expressing EpoR and JAK2V617F; ATP luminescence; inhibition, % at 5.6 µM; 220,000 compounds, 1.1% hits; AID 1446;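 active = inhibition above the campaign mean plus 3 SD over all tested compounds, cut at about 24% in these data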;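 note: cytokine-independent growth of Ba/F3 cells driven by EpoR plus mutant JAK2; 0% = DMSO-treated cells and 100% = JAK inhibitor I control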
b-catenin transl: beta-catenin nuclear translocation modulation. HeLa beta-catenin nuclear translocation, immunofluorescence imaging. nuclear translocation activity, % at 5 µM. AID 1665. 190,000 compounds, 0.3% hits;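 active = nuclear translocation activity above 50% at 5 µM, with a well cell count of 50 or more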;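 note: per-cell ratio of nuclear to cytoplasmic median beta-catenin stain intensity; plate controls were DMSO negative control for no effect and GSK-3 inhibitor IX positive control for full effect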
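Test system: human HeLa cell line; Doses: 5 µM primary, 0.02–20 µM confirmation; Incubation: 24 h compound exposure, 37°C; Detection: beta-catenin immunofluorescence imaging with DAPI; Read-out: beta-catenin nuclear/cytoplasmic ratio, % activation.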
APP transl inh: APP translation inhibition; SH-SY5Y APP 5'UTR-luciferase reporter, luminescence; 190,000 compounds, 0.82% hits; inhibition, % at 2 µM; AID 1285;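 active = inhibition above a set limit, derived from the sample mean plus 3 SD, cut at about 45% in these data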
BaF3 parental 2: parental Ba/F3 viability inhibition for JAK2V617F counter-screen. inhibition, % at 5.6 µM. CellTiter-Glo luminescence; cells kept alive by added IL-3. 580 compounds, 31% hits. AID 1520. shares compounds with Ba/F3 V617F tox;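 active = cell growth inhibition above the hit limit set in the earlier mutant JAK2 cell screen, cut at about 27% in these data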;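 note: plate controls were DMSO-treated cells for no effect and JAK Inhibitor I control wells for full effect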
JAK2V617F confrm: confirmation: loss of viability in JAK2V617F-dependent Ba/F3 cells; shares compounds with Ba/F3 V617F tox; Ba/F3 EpoR-JAK2V617F viability, CellTiter-Glo luminescence; inhibition, % at 5.6 µM; 580 compounds, 66% hits;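 active = mean inhibition above the hit cutoff derived in the earlier primary screen, cut at about 25% in these data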;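 note: 0% = DMSO-treated cells and 100% = JAK inhibitor I control wells; higher means lower luminescence from reduced cell ATP and viability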
IEC-6 cytotox cf: IEC-6 cytotoxicity, confirmation assay. shares compounds with IEC-6 cytotox. IEC-6 rat intestinal epithelial viability, luminescence. inhibition, % at 5 µM. 1,900 compounds, 63% hits;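 note: 0% = vehicle and 100% = reference cytotoxic drug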
* hit, by the source's call; / = not tested or not shown. Cut-off read from the data, not from the text of the source, unless noted: active = inhibition above about 22%; inactive = the rest.

SMILES	BaF3 parental	MT stabilize HCS	IEC-6 cytotox	Ba/F3 V617F tox	b-catenin transl	APP transl inh	IEC-6 cytotox cf	others
CCOCCCNC(=O)c1ccc(OC2CCN(C(C)=O)CC2)c(OC)c1	/	/	-4	/	/	/	/
Cc1cc(Nc2cccc(Cl)n2)n(-c2ccccc2)n1	0	5	3	4	2	20	/
COc1cc2[nH]c(=S)nc(NCc3ccc(Cl)cc3)c2cc1OC	/	/	30*	/	/	/	42*
O=C(CCOc1ccccc1)N1CCN(c2ccc(O)cc2)CC1	6	/	0	25*	-1	/	/	BaF3 parental 2=5;JAK2V617F confrm=14
CSc1nc2sc3c(c2c(=O)[nH]1)CC(C)(C)OC3	/	/	-1	/	/	/	/
CCOc1ccccc1NC(=O)CCS(=O)(=O)c1ccc2c(c1)CCN2C(C)=O	/	/	-6	/	/	/	/
O=C(Nc1ccc(S(=O)(=O)N2CCOCC2)cc1)c1ccccc1F	/	/	-6	/	/	/	/
O=C(CCl)NCc1cc(-c2ccc(Cl)cc2)no1	11	2	24*	24*	10	-3	31*	BaF3 parental 2=12;JAK2V617F confrm=75*
O=C(CN1C(=O)C2C3C=CC(C3)C2C1=O)OCC(=O)c1ccc(Cl)c([N+](=O)[O-])c1 (centres undefined)	/	/	0	/	/	/	/
CN1/C(=C\C(=O)c2cccnc2)C(C)(C)c2ccccc21	7	2	0	-1	1	-34	/
Cc1ccc(NC(=O)/C=C\C(=O)NCC(=O)O)cc1	0	4	-1	-2	-1	9	/
COc1ccc(C(=O)N/N=C/c2sc3ccccc3c2O)cc1	7	4	27*	1	-1	51*	12
Cc1ccc(Cn2nnnc2CN2CCC(c3nc4ccc(Cl)cc4[nH]3)CC2)cc1	82*	3	88*	92*	0	68*	54*
CC1CCCN(S(=O)(=O)c2ccc(NC(=O)C3CC(=O)N(c4ccccc4)C3)cc2)C1 (centres undefined)	/	/	0	/	/	/	/
O=C1N(c2ccccc2)C[C@@H]2C[C@@H](c3cc4ccccc4o3)N3CCC[C@@]123	2	4	38*	101*	4	95*	97*	BaF3 parental 2=107*;JAK2V617F confrm=99*
CCOc1ccccc1NC(=O)Cn1nnc(C(=O)NCc2ccc3c(c2)OCO3)c1N	/	/	51*	/	/	/	28*
Cc1cccc(C(=O)NC(C(=O)Nc2nc(-c3ccccn3)cs2)C(C)C)c1 (centres undefined)	5	8	49*	8	1	-7	42*
Cc1cc2c(cc(C(=O)OCC(=O)NCc3cccs3)n2C(C)C)o1	18	30*	77*	37*	65*	75*	55*	BaF3 parental 2=41*;JAK2V617F confrm=90*
COc1ccc(CCNC(=O)Cc2ccsc2)cc1	/	/	2	/	/	/	/
CCOc1ccc(CN2CCN(S(=O)(=O)c3ccc(NC(C)=O)cc3)CC2)cc1	6	3	-2	0	1	-30	/
C=CCn1c(=O)c2c(nc3n2CCCN3CCc2ccc(OC)c(OC)c2)n(C)c1=O	/	/	-4	/	/	/	/
O=C(c1cc(Cl)nc2ccccc12)N(Cc1nnc(-c2ccccc2Cl)o1)C1CC1	/	/	3	/	/	/	/
COc1ccc(OC)c2c1C(=O)C(Cl)=C(Cl)C2=O	-4	/	86*	66*	2	/	63*	BaF3 parental 2=84*;JAK2V617F confrm=92*
COc1ccc(NS(=O)(=O)c2cc(C(=O)N3CCN(C(C)=O)CC3)ccc2Cl)cc1	7	2	3	-1	-6	10	/
O=[N+]([O-])c1ccc(N=Nc2ncc[nH]2)cc1	/	/	81*	/	/	/	13
SMILES	BaF3 parental	MT stabilize HCS	IEC-6 cytotox	Ba/F3 V617F tox	b-catenin transl	APP transl inh	IEC-6 cytotox cf	others
Cc1ccccc1Cn1c(C(=O)OC(C)C)cc2c1ccn2C	0	3	10	0	0	-2	/
Cc1[nH]c(=O)[nH]c(=O)c1S(=O)(=O)Nc1cccc(C(F)(F)F)c1	/	/	0	/	/	/	/
COc1ccc(C(=O)NC2CC2)cc1OC1CCN(Cc2ccc(NC(C)=O)cc2)CC1	/	/	0	/	/	/	/
Nc1nc(CCl)nc(N(c2ccccc2)c2ccccc2)n1	1	/	90*	97*	0	/	11	BaF3 parental 2=4;JAK2V617F confrm=99*
CC(=O)Nc1ccc(S(=O)(=O)NCCC(=O)OCc2ccc([N+](=O)[O-])cc2)cc1	/	/	2	/	/	/	/
CC(=O)c1ccc(N2CCN(C(=O)CCS(=O)(=O)c3ccc4c(c3)NC(=O)CS4)CC2)cc1	/	/	11	/	/	/	/
CCC(=O)OCCNc1cc(Sc2nc3ccccc3[nH]2)c2nonc2c1[N+](=O)[O-]	1	2	54*	9	-1	70*	5
COc1ccc(-c2cc(-c3cc(C)ccc3O)[nH]n2)cc1	10	1	-3	32*	2	-62	/	BaF3 parental 2=25;JAK2V617F confrm=80*
CCN1C/C(=C/c2ccc(OC)c(O)c2)C(=O)/C(=C/c2ccc(OC)c(O)c2)C1	-5	55	32*	52*	47	88*	42*	BaF3 parental 2=13;JAK2V617F confrm=98*
O=C(Nc1ccc2nc3n(c(=O)c2c1)CCCCC3)c1cc([N+](=O)[O-])ccc1F	/	/	62*	/	/	/	16
OC(CNCCc1ccc(C(F)(F)F)cc1)COC(c1ccccc1)c1ccccc1 (centres undefined)	/	/	-1	/	/	/	/
CS(=O)(=O)c1nc(-c2ccco2)cc(C(F)(F)F)n1	21	8	25*	42*	-3	0	36*	BaF3 parental 2=8;JAK2V617F confrm=70*
O=C(c1ccc2nsnc2c1)N1CCN(c2ccc([N+](=O)[O-])cc2)CC1	/	/	8	/	/	/	/
CCc1nnc(NC(=O)c2ccc(Cl)nc2)s1	7	2	-3	3	-2	-51	/
C/C(=N\NC(=O)C1CCCN(S(=O)(=O)c2ccccc2)C1)c1ccncc1 (centres undefined)	1	3	4	1	-1	14	/
O=C(NCc1cccnc1)c1ccc(NC(=O)c2ccc([N+](=O)[O-])cc2)cc1	/	/	87*	/	/	/	59*
C=CCN(CC=C)S(=O)(=O)c1ccc2nc(NC(=O)C(C)C)sc2c1	76*	16	54*	64*	47	44	47*
COc1ccccc1NC(=O)Cn1c2ccccc2c2nc3n(c(=O)c21)CCS3	1	4	-5	-5	-1	-15	/
CCCc1nnc(NC(=O)CCC(=O)N2CCN(Cc3cc(Cl)ccc3OC)CC2)s1	/	/	-2	/	/	/	/
O=C(Nc1ccc(-n2cccn2)cc1)C1CCCCN1Cc1cccc2c1OCO2 (centres undefined)	/	/	54*	/	/	/	37*
COC(=O)/C=C/c1ccc2c(c1)OCO2	9	2	-1	2	2	11	/
Cc1ccccc1C=Nc1ccccc1C(N)=O	18	22*	23*	2	28	-6	8
Cc1cc(NC(=O)c2sc(Nc3ccc(F)cc3)nc2N)no1	23	3	1	98*	2	-55	/	BaF3 parental 2=65*;JAK2V617F confrm=99*
Cc1cc(C(=O)N/N=C/c2cccc(OC(=O)c3cccc(Br)c3)c2)n[nH]1	/	/	-5	/	/	/	/
Cc1cc(-c2ccccc2)nc(N2CCN(c3ccccn3)CC2)n1	1	3	26*	2	0	-11	41*
CCC(CC)c1nnc(NC(=O)c2ccc3ccccc3n2)s1	4	4	35*	-3	1	-96	3

From PubChem
